The source made the active and inactive calls. Unless noted, the rule behind the calls is not given here.

In data set [1] the test system is Mus musculus. Put plainly: Neurotoxicity in Swiss albino mouse at 300 mg/kg, ip after 0.5 hrs. The data set is classed as toxicity, organism-based. Details: dose 300 mg/kg, route intraperitoneal. As to conditions: in vivo. The essentials: (§1)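 Acute neurotoxicity by rotorod test in mice given 30, 100 and 300 mg/kg ip, assessed 0.5 and 4.0 h after dosing. Reported as the minimal dose producing the effect in half or more of the animals. Absence of activity is judged at the 300 mg/kg maximum.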

The test system of data set [2] is Rattus norvegicus. The data set is described as follows: Anticonvulsant activity against subcutaneous strychnine-induced seizures in ip dosed Wistar rat assessed as minimum effective dose after 4 hrs. The data set is classed as functional. As to conditions: read-out: MED. Summed up: (§2)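 Rats; subcutaneous strychnine-induced seizure model with compounds given intraperitoneally at 30, 100 and 300 mg/kg. Activity is checked at 0.5 h and 4.0 h and recorded as the minimal dose active in at least half of the animals. Absence of activity is judged at the 300 mg/kg maximum.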

Data set [3] has as its system Rattus norvegicus. The data set is described as follows: Anticonvulsant activity against subcutaneous strychnine-induced seizures in Wistar rat at 300 mg/kg, ip after 0.5 hrs. Details: dose 300 mg/kg. Format: functional, organism-based. Summed up:
as §2

The test system of data set [4] is Mus musculus. The data set is described as follows: Anticonvulsant activity against subcutaneous pentylenetetrazole-induced seizures in ip dosed Swiss albino mouse assessed as minimum effective dose after 4 hrs. Format: functional. As to conditions: read-out: MED. The essentials: (§3)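 Mice; subcutaneous pentylenetetrazole seizure screen after ip dosing at 30, 100 and 300 mg/kg, read 0.5 and 4.0 h post-dose. Scored as the lowest dose protecting at least half of the animals. Absence of activity is judged at the 300 mg/kg maximum.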

Data set [5] has as its system Mus musculus. Put plainly: Anticonvulsant activity against subcutaneous pentylenetetrazole-induced seizures in ip dosed Swiss albino mouse assessed as minimum effective dose after 0.5 hrs. Format: functional. The note with it: read-out: MED. Summed up:
as §3

For data set [6], the system named is Mus musculus. Put plainly: Anticonvulsant activity against maximal electroshock-induced seizures in ip dosed Swiss albino mouse assessed as minimum effective dose after 4 hrs. The note with it: read-out: MED. Format: functional. Summed up:
(§4)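 Mice; compounds given ip at 30, 100 and 300 mg/kg and tested in the maximal electroshock seizure model at 0.5 and 4.0 h after dosing. Read-out is the minimal dose giving protection in half or more of the animals. Absence of activity is judged at the 300 mg/kg maximum.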

Data set [7] has as its system Mus musculus. The data set is described as follows: Anticonvulsant activity against maximal electroshock-induced seizures in ip dosed Swiss albino mouse assessed as minimum effective dose after 0.5 hrs. Format: functional. As to conditions: read-out: MED. Summed up:
as §4
A general note: Protection in the maximal electroshock model is a classic sign of anticonvulsant action.

In data set [8] the test system is Mus musculus. The data set is described as follows: Neurotoxicity in Swiss albino mouse at 300 mg/kg, ip after 4 hrs. The note with it: in vivo. Details: dose 300 mg/kg, route intraperitoneal. The data set is classed as toxicity, organism-based. Summed up: as §1
Data set [9] concerns Rattus norvegicus. The data set is described as follows: Anticonvulsant activity against maximal electroshock-induced seizures in Wistar rat at 30 mg/kg, po after 0.25 hrs. Format: functional, organism-based. Set-up: dose 30 mg/kg. The essentials:
(§5)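 Rats dosed orally at 30 mg/kg; maximal electroshock protection scored at 0.25, 0.5, 1, 2 and 4 h. Result is given as the number of protected rats out of four.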

Data set [10] has as its system Rattus norvegicus. Put plainly: Anticonvulsant activity against maximal electroshock-induced seizures in Wistar rat at 30 mg/kg, po after 0.5 hrs. Format: functional, organism-based. Set-up: dose 30 mg/kg. Summed up:
as §5

The subject of data set [11] is Rattus norvegicus. Put plainly: Anticonvulsant activity against maximal electroshock-induced seizures in Wistar rat at 30 mg/kg, po after 1 hr. Details: dose 30 mg/kg. Format: functional, organism-based. Summed up: as §5
Data set [12] concerns Rattus norvegicus. The data set is described as follows: Anticonvulsant activity against maximal electroshock-induced seizures in Wistar rat at 30 mg/kg, po after 2 hrs. Format: functional, organism-based. Details: dose 30 mg/kg. The essentials:
as §5

The subject of data set [13] is Rattus norvegicus. The data set is described as follows: Neurotoxicity in Wistar rat at 30 mg/kg, po after 0.25 hrs. Format: toxicity, organism-based. The note with it: in vivo. Set-up: dose 30 mg/kg, route oral. Summed up:
(§6)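 Oral dosing in rats at 30 mg/kg, neurotoxicity (rotorod) scored at 0.25, 0.5, 1, 2 and 4 h post-administration. Counts are out of four rats per time point.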

In data set [14] the test system is Rattus norvegicus. The data set is described as follows: Neurotoxicity in Wistar rat at 30 mg/kg, po after 0.5 hrs. Format: toxicity, organism-based. Details: dose 30 mg/kg, route oral. The note with it: in vivo. The essentials: as §6
The subject of data set [15] is Rattus norvegicus. Put plainly: Neurotoxicity in Wistar rat at 30 mg/kg, po after 1 hr. The note with it: in vivo. Format: toxicity, organism-based. Details: dose 30 mg/kg, route oral. Summed up: as §6
In data set [16] the test system is Rattus norvegicus. Put plainly: Neurotoxicity in Wistar rat at 30 mg/kg, po after 2 hrs. Format: toxicity, organism-based. Set-up: dose 30 mg/kg, route oral. As to conditions: in vivo. The essentials: as §6
For data set [17], the system named is Rattus norvegicus. Put plainly: Neurotoxicity in Wistar rat at 30 mg/kg, po after 4 hrs. Set-up: dose 30 mg/kg, route oral. As to conditions: in vivo. The data set is classed as toxicity, organism-based. Summed up: as §6
Data set [18] concerns Rattus norvegicus. Put plainly: Increase in GABA level in Wistar rat midbrain assessed per mg of tissue at 100 mg/kg, ip after 2 hrs. Format: functional. As to conditions: route intraperitoneal. The essentials:
(§7)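 Rats given 100 mg/kg ip and killed by decapitation 2 h later. Midbrain, medulla oblongata and cerebellum are placed separately in ice-cold 80% ethanol and processed for GABA, expressed per 100 mg tissue. Reference drug clobazam is given at 30 mg/kg ip. Values are mean ± SEM of six rats.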

The test system of data set [19] is Rattus norvegicus. The data set is described as follows: Increase in GABA level in Wistar rat medulla oblangata assessed per mg of tissue at 100 mg/kg, ip after 2 hrs. Format: functional, Medulla oblongata. As to conditions: route intraperitoneal. The essentials: as §7
The subject of data set [20] is Rattus norvegicus. Put plainly: Increase in GABA level in Wistar rat cerebellum assessed per mg of tissue at 100 mg/kg, ip after 2 hrs. The data set is classed as functional. As to conditions: route intraperitoneal. The essentials:
as §7

Data set [21] concerns Rattus norvegicus. The data set is described as follows: Increase in GABA level in Wistar rat midbrain assessed per mg of tissue at 30 mg/kg, ip after 2 hrs. The data set is classed as functional. The note with it: route intraperitoneal.
Data set [22] has as its system Rattus norvegicus. Put plainly: Increase in GABA level in Wistar rat medulla oblangata assessed per mg of tissue at 30 mg/kg, ip after 2 hrs. The data set is classed as functional, Medulla oblongata. As to conditions: route intraperitoneal. The essentials: (§8)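 Rats dosed ip, killed by decapitation 2 h after dosing. Midbrain, medulla oblongata and cerebellum were each placed separately in ice-cold 80% ethanol and processed for GABA by a previously reported method. GABA was expressed per 100 mg tissue. Values are the mean ± SEM of six rats, compared with an untreated control group.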

In data set [23] the test system is Rattus norvegicus. Put plainly: Increase in GABA level in Wistar rat cerebellum assessed per mg of tissue at 30 mg/kg, ip after 2 hrs. Format: functional. The note with it: route intraperitoneal. Summed up:
as §8

In the case of `O=C(N/N=C(/c1ccccc1)c1ccc([N+](=O)[O-])cc1)Nc1nnc(COc2ccc3ccccc3c2)o1`, the Activity entry in data set [1], in data set [8], in [13], in [14], in [15] and in data set [16] was “Non-toxic” in each case. Besides, the Activity entry in data set [17] is “Non-toxic”; in data set [18] it was 67.72 µg; in data set [19], 46.62 µg; in data set [20], 29.75 µg. The minimal effective dose in [2] stood at 300 mg/kg; in data set [4] it was 300 mg/kg; in data set [5], 100 mg/kg; in data set [6], 300 mg/kg; in data set [7] it was 100 mg/kg. Moreover, the MED entry in data set [3] was “inactive”. Besides, the result in [9], in data set [10], in data set [11] and in data set [12] was inactive.
Regarding `CN1C(=O)CC(=O)N(c2ccccc2)c2cc(Cl)ccc21` [CLOBAZAM], the values for the Activity in data set [21], in data set [22] and in data set [23] were 69.51 µg, 47.53 µg and 35.44 µg, respectively.

Values taken from ChEMBL document CHEMBL1177802, “Novel semicarbazones based 2,5-disubstituted-1,3,4-oxadiazoles: one more step towards establishing four binding site pharmacophoric model hypothesis for anticonvulsant activity” (Bioorg Med Chem Lett, 2010).
